Rows were chosen to be rich in hits. Some 1.9% of all compounds tested hit in one or more screens of this group.
H9c2 TAG inh: inhibitors of triacylglycerol accumulation. H9c2 cells, Nile Red lipid (TAG) fluorescence; cells loaded with 200 µM oleic acid. inhibition, % at 12.5 µM. 230,000 compounds, 0.66% hits;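 active means pattern-corrected inhibition of lipid staining of at least 50% with the nuclear-stain viability signal not falling by more than 50%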;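 further: 0% = DMSO wells and 100% = triacsin C control wells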
Lipid droplet: modulators of hepatic lipid droplet formation. AML12 mouse hepatocytes, oleate lipid droplets, BODIPY imaging. inhibition, % at 6.5 µM. 240,000 compounds, 0.4% hits;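 active means lipid droplet intensity inhibited by at least 50%, with more than 500 cells counted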
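material = mouse AML12 hepatocyte cell line, fixed after treatment | also added = 100 µM oleic acid challenge | doses = compound at 6.5 µM only | schedule = overnight exposure | technique = Image-based BODIPY and DAPI two-channel analysis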
APP 5UTR inh: APP translation inhibition; inhibition, % at 2 µM; 190,000 compounds, 0.82% hits; SH-SY5Y APP 5'UTR-luciferase reporter, luminescence;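 active means inhibition above a set limit, derived from the sample mean plus 3 SD, cut at about 45% in these data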
697 NFkB inh: lowers PMA/ionomycin-induced NF-kB signal in 697 B cells. 330,000 compounds, 0.33% hits. AID 435022. inhibition, % at 4 µM. 697 B-cell NF-kB luciferase reporter, 16 h; in the data active means inhibition above about 35%
aSyn 5UTR inh: 5' untranslated region of α-synuclein, MLPCN primary screen; AID 1813; inhibition, % (tested at 7.5 µM); alpha-synuclein 5'UTR reporter, inhibitor activity; 300,000 compounds, 0.82% hits; in the data active means inhibition above about 60%;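 further: H4 neuroglioblastoma cells stably carrying SNCA 5'UTR luciferase fusion; 0% = DMSO wells and 100% = positive control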
Jurkat NFkB inh: inhibitors of the PMA/ionomycin-induced NF-kB reporter in Jurkat cells | PMA/ionomycin-induced NF-kB luciferase reporter, luminescence | inhibition, % at 4 µM | 330,000 compounds, 0.53% hits; in the data active means inhibition above about 50%
Jurkat NFkB conf: inhibitors of the PMA/ionomycin-induced NF-kB reporter in Jurkat cells, retest. shares compounds with Jurkat NFkB inh. Jurkat NF-kB luciferase, 16 h. inhibition, % at 4 µM. 2,700 compounds, 27% hits;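 active means inhibition reaching about 45% at 4 µM in either replicate, limit read from the data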;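 further: plate controls were PMA/ionomycin stimulated DMSO wells for no effect and unstimulated DMSO wells for full effect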
697 NFkB conf: lowers PMA/ionomycin-induced NF-kB signal in 697 B cells; inhibition, % at 4 µM; shares compounds with 697 NFkB inh; AID 449746; 2,000 compounds, 35% hits; 697 B-cell NF-kB luciferase, 16 h; in the data active means inhibition mostly above about 28%, no sharp cut-off; inactive means mostly below about 22%
Active calls of the source: *; nt = no result shown.

SMILES | H9c2 TAG inh | Lipid droplet | APP 5UTR inh | 697 NFkB inh | aSyn 5UTR inh | Jurkat NFkB inh | Jurkat NFkB conf | others
COC1=CC(=O)[C@]2(C=C1OC)OC[C@@H]1Oc3c(ccc4c3C=CC(C)(C)O4)C(=O)[C@@H]12 | nt | nt | nt | 77.5* | nt | 52.4* | 74.2* | 697 NFkB conf=87.0*
C=CC[C@@H](CC/C=C/C=C/CC/C=C\[C@@H]1CSC([C@@H]2C[C@@H]2C)=N1)OC | 39.2 | nt | nt | -325.4 | nt | 74.5* | 52.2* | 697 NFkB conf=-144.4
NCC(O)c1cc(O)c(O)cc1F (stereo not given) | -0.6 | nt | nt | -9.2 | nt | 12.3 | nt
CC(Cc1ccccc1)NC(=O)CCCCC(=O)NC(C)Cc1ccccc1 (stereo not given) | -2.6 | nt | nt | -5.9 | 13.0 | -11.6 | nt
CC(C)(C)c1cc(C=C(C#N)C#N)cc(C(C)(C)C)c1O | -17.3 | nt | nt | -290.4 | nt | 55.5* | 72.8* | 697 NFkB conf=-105.5
CC1(C)CN=C(Nc2ccc(F)c(F)c2)S1 | -2.2 | nt | -3.3 | -8.0 | -8.9 | 4.8 | nt
Nc1ccc(CCN2CCCC2)cc1 | -9.5 | 11.0 | nt | 0.0 | -0.7 | -4.0 | nt
CCCCCC(=O)N[C@@H](c1ccccc1)[C@@H](O)C(=O)O[C@H]1C[C@@]2(O)[C@@H](OC(=O)c3ccccc3)C3[C@](C)(C(=O)[C@H](O)C(=C1C)C2(C)C)[C@@H](OC1OCC(O)C(O)C1O)C[C@H]1OC[C@@]31OC(C)=O (stereo not given in full) | nt | nt | nt | -20.1 | 6.5 | 40.9 | nt
COC(=O)C1=C(c2ccc(F)cc2F)C[C@@H]2CC[C@H]1N2C(=O)N1CCCCC1 | -11.1 | nt | nt | 20.9 | nt | -3.3 | nt
CC(C)(C)n1cc(C(=O)c2ccccc2OCCCF)cn1 | nt | -17.3 | nt | -7.9 | -0.2 | 5.2 | nt
CCCCCn1c(=O)c(C(=O)Nc2ccccc2)c(O)c2ccccc21 | nt | -15.3 | nt | -24.5 | 15.6 | -5.3 | nt
N#CC(C#N)=C(N)c1cccnc1 | nt | -9.9 | -12.3 | -38.7 | 9.1 | -17.2 | nt
CC(C)CCOP(N)(=O)Oc1ccccc1Cl (stereo not given) | -63.0 | -39.5 | nt | 22.7 | -5.1 | 14.5 | nt
C/C=C(\C)C(=O)N[C@@H](c1ccccc1)[C@@H](O)C(=O)O[C@H]1C[C@@]2(O)[C@@H](OC(=O)c3ccccc3)C3[C@](C)(C(=O)[C@H](OC(C)=O)C(=C1C)C2(C)C)[C@H](O)C[C@H]1OC[C@@]31OC(C)=O (stereo not given in full) | nt | nt | nt | 1.6 | 109.7* | 72.0* | 72.9*
CC/C=C/CC(=O)N[C@@H](c1ccccc1)[C@@H](O)C(=O)O[C@H]1C[C@@]2(O)[C@@H](OC(=O)c3ccccc3)C3[C@](C)(C(=O)[C@H](OC(C)=O)C(=C1C)C2(C)C)[C@@H](O)C[C@H]1OC[C@@]31OC(C)=O (stereo not given in full) | nt | -31.0 | nt | -14.8 | 77.4* | 65.9* | 63.0*
COc1ccc2c(c1)/C(=C/c1cnc[nH]1)C(=O)N2 | 47.6 | -13.7 | nt | -181.6 | -61.8 | 55.0* | 41.9
Cc1cccc(-n2c(O)c(/C=C3/C(c4ccccc4)=Nc4ccccc43)c(=O)[nH]c2=O)c1 | 22.2 | -0.2 | nt | -92.6 | -174.0 | 44.9 | nt
Nc1ccc(CCN2CCN(c3cccc(C(F)(F)F)c3)CC2)cc1 | 34.0 | nt | nt | -11.1 | 17.9 | 60.4* | 12.7
CC(=O)O[C@@]12CO[C@@H]1C[C@H](OC1OCC(O)C(O)C1O)[C@@]1(C)C(=O)[C@H](O)C3=C(C)[C@@H](OC(=O)[C@H](O)[C@@H](NC(=O)c4ccccc4)c4ccccc4)C[C@@](O)([C@@H](OC(=O)c4ccccc4)C12)C3(C)C (stereo not given in full) | nt | nt | nt | -44.4 | -11.2 | 47.9 | nt
CC1=CC(=C2C(=O)NC(=S)NC2=O)C=C(C(F)(F)F)N1CCc1ccccc1 | nt | 0.2 | 92.4* | -54.0 | 1.5 | 50.0* | 14.4
O=c1c2ccccc2nc(/C=C/c2ccc([N+](=O)[O-])o2)n1-c1ccc(O)cc1 | nt | -38.3 | 80.3* | -221.4 | 100.5* | 91.1* | 66.8*
C=C1C(O)[C@@H]2O[C@]3(CC[C@H](/C=C/C(C)[C@@H]4CC(C)=CC5(O[C@H](C[C@@](C)(O)C(=O)O)CCC5O)O4)O3)CC[C@H]2O[C@@H]1C(O)CC(C)[C@H]1OC2(CCCCO2)CCC1C (stereo not given in full) | nt | nt | nt | 100.3* | nt | 101.0* | 99.0* | 697 NFkB conf=79.2*
CN(C)c1ccc(C=C(C#N)C#N)cc1 | nt | -23.8 | -12.3 | -25.3 | -1.4 | -7.9 | nt
CC(C)(C)n1cc(C(=O)c2ccc3ccccc3c2O)cn1 | -0.7 | -4.3 | -211.7 | -304.9 | 6.5 | -180.5 | -46.5 | 697 NFkB conf=-295.1
CN1C[C@H]2CON(C)[C@H]2C[C@H]1c1cccc(Br)c1 | -6.1 | nt | nt | nt | nt | nt | nt
SMILES | H9c2 TAG inh | Lipid droplet | APP 5UTR inh | 697 NFkB inh | aSyn 5UTR inh | Jurkat NFkB inh | Jurkat NFkB conf | others
O=C1CNC(c2ccccc2Cl)c2cc(Br)ccc2N1 (stereo not given) | nt | -6.1 | nt | -8.0 | 8.4 | -6.7 | nt
O=C(Cc1c[nH]c2ccccc12)NNCc1ccc(N(CCCl)CCCl)cc1 | 22.3 | nt | nt | nt | nt | nt | nt
CCC(C)C(=O)N[C@@H](c1ccccc1)[C@@H](O)C(=O)O[C@H]1C[C@@]2(O)[C@@H](OC(=O)c3ccccc3)C3[C@](C)(C(=O)[C@H](OC(C)=O)C(=C1C)C2(C)C)[C@@H](O)C[C@H]1OC[C@@]31OC(C)=O (stereo not given in full) | nt | nt | nt | -6.0 | 103.3* | 71.7* | 68.0*
C=C(C)[C@@]12OC3(c4ccccc4)O[C@@H]1C1[C@@H]4O[C@]4(CO)[C@@H](O)[C@]4(O)C(=O)C(C)=C[C@H]4[C@@]1(O3)[C@H](C)[C@H]2OC(=O)/C=C/C=C/c1ccccc1 (stereo not given in full) | nt | nt | nt | -49.0 | -15.9 | 81.4* | 47.5
COC(=O)C1=C(c2cccc(OC)c2OC)C[C@@H]2CC[C@H]1N2C(=O)NCCCOC(C)C | -6.8 | nt | nt | 1.1 | 0.4 | 20.1 | nt
COC(=O)[C@@H]1[C@@H](C(=O)OC)C2(c3ccccc3-c3ccccc32)N(c2ccc(Cl)cc2)N1C#N | 91.8 | 1.1 | -3.3 | -59.2 | 16.4 | 38.6 | nt
Cc1ccccc1-n1c(O)c(/C=C2/C(c3ccccc3)=Nc3ccccc32)c(=O)[nH]c1=O | 28.9 | -14.9 | 62.3* | -92.6 | -43.4 | 52.9* | 35.0
CC(=O)O[C@@]12CO[C@@H]1C[C@@H](O)[C@@]1(C)C(=O)[C@H](O)C3=C(C)[C@@H](OC(=O)[C@H](O)[C@@H](NC(=O)c4ccccc4)c4ccccc4)C[C@@](O)([C@@H](OC(=O)c4ccccc4)C12)C3(C)C (stereo not given in full) | nt | -85.0 | nt | -26.8 | 113.4* | 64.8* | 64.9*
N#Cc1c(/N=C/c2ccc(O)cc2O)sc2c1C1CCN2CC1 | -0.4 | 2.0 | -7.6 | -41.6 | -11.2 | -0.9 | nt

Bioassay records: PubChem BioAssay, several laboratories
